# In ChEMBL document CHEMBL3797043 (Bioorg Med Chem Lett, 2016):
# pIC50, pKi: −log10 of the molar value. Activity calls are given as the source filed them. The calls are words filed in the database; no cut-off is given here.
# How the values were obtained:
# [1] = target: Pancreatic elastase (Sus scrofa) (UniProt P08419+P00772); test: Inhibition of porcine pancreatic elastase at 10 uM using N-Succinyl-ala-ala-ala-p-nitroanilide substrate assessed as reduction in p-nitroaniline release measured over 5 mins; assay type: protein assay
# How it was run: (§1)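 Commercial porcine enzymes (liver esterase, pancreatic elastase) assayed in microplates. The mix held enzyme, 100 uM chromogenic substrate, 0.125 M TrisCl and 0.2 mM EDTA at pH 8.0. Each reaction was started by adding substrate. Release of p-nitrophenol (esterase) or p-nitroaniline (elastase) was followed at 400 nm, with control rates linear over at least 5 min.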
# Liver carboxylesterase = target: T1, Liver carboxylesterase (Sus scrofa, UniProt Q29550); test: Inhibition of porcine liver esterase using 4-nitrophenyl butyrate substrate assessed as reduction in p-nitrophenol release measured over 5 mins; how it was run: as §1
# T1 sequence (Q29550 whole entry): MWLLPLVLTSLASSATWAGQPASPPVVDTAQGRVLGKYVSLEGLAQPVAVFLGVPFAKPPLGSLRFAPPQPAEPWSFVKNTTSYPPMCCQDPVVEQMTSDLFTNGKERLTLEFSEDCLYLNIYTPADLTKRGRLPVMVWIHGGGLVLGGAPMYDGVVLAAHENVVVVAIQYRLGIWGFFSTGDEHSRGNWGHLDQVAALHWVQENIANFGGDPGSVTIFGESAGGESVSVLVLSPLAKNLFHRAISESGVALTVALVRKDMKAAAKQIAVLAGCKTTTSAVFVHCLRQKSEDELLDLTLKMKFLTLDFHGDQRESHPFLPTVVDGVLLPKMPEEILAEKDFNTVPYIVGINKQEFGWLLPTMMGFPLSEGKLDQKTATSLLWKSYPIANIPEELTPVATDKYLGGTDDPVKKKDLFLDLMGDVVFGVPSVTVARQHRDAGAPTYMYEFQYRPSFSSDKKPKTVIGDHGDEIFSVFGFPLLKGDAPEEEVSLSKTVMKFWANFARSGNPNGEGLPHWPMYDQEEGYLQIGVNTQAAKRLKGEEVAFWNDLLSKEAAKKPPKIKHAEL
# [2] = target: T2, Fatty-acid amide hydrolase 1 (Homo sapiens) (UniProt O00519); test: Inhibition of MBP-fused human recombinant FAAH with truncated N-terminal transmembrane domain expressed in Escherichia coli T7 assessed as enzyme inactivation rate constant using D-AMC substrate incubated for 2 hrs by fluorescence based assay
# T2 sequence (whole entry): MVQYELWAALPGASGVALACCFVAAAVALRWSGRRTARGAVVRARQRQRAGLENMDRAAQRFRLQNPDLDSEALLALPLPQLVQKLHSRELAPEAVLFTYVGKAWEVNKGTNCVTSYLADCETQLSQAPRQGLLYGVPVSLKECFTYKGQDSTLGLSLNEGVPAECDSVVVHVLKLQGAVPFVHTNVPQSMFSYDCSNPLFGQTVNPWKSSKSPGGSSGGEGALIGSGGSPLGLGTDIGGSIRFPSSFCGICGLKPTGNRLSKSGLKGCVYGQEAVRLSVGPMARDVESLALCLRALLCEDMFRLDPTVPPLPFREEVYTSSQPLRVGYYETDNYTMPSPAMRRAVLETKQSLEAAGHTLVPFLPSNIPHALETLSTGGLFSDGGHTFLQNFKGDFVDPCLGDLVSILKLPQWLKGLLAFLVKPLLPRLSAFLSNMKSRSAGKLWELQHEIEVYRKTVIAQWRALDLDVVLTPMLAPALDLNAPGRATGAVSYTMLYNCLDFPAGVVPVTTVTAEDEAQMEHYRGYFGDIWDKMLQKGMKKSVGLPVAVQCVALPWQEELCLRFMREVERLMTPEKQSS
# How it was run: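 Human FAAH residues 34–579 as an MBP fusion, expressed in E. coli T7 Express with IPTG induction, then purified by amylose affinity and S100 chromatography. Substrate D-AMC at 5 μM final in 125 mM Tris-Cl, 1 mM EDTA, 0.1% BSA, pH 8.0, 37 °C; ex 351/em 430 nm. Apparent first-order k_i' measured at several inhibitor levels and fitted for k_inact and K_i (D-AMC Km 0.52 μM).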
# Mus musculus [3] = test: Analgesic effect in ICR mouse assessed as tail flick latencies at 50 mg/kg, ip measured 10 to 60 mins post dose by tail flick test; assay type: functional, organism-based
# How it was run: (§2)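 Male ICR mice (18–22 g), blinded observers. Compounds in DMSO stock, diluted in Ringer's solution (final DMSO <10%), given ip in 0.1 mL. Distal 2–3 cm of tail immersed in 52°C ± .5 water; withdrawal latency (s) recorded before dosing and at 10, 20, 30, 45, 60 min after. ≥6 mice per compound per dose; mean ± SEM; two-way ANOVA with Bonferroni test.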
# Mus musculus [4] = test: Analgesic effect in ICR mouse assessed as tail flick latencies at 20 to 40 mg/kg, ip measured 10 to 60 mins post dose by tail flick test; assay type: functional, organism-based; how it was run: as §2
# [5] = target: T3, Fatty-acid amide hydrolase 1 (Homo sapiens, UniProt O00519); test: Inhibition of MBP-fused human recombinant FAAH with truncated N-terminal transmembrane domain expressed in Escherichia coli T7 using D-AMC substrate measured over 40 mins by fluorescence based assay
# T3 sequence (O00519 whole entry): T2 sequence (whole entry)
# [6] = target: T2, Fatty-acid amide hydrolase 1 (Homo sapiens); test: Time dependent inhibition of MBP-fused human recombinant FAAH with truncated N-terminal transmembrane domain expressed in Escherichia coli T7 using D-AMC substrate measured over 40 mins by fluorescence based assay; conditions: TDE = time-dependent effect
# How it was run: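 MBP–FAAH (residues 34–579, E. coli) at 3 μg protein per well, 8 pM active enzyme, with 5 μM D-AMC in Tris-Cl/EDTA/0.1% BSA pH 8.0 at 37 °C; DMSO ≤1%. Reactions started with enzyme; fluorescence read at ex 351/em 430 nm over 40 min. […] Ki from IC50 = Ki(1+[S]/Km)+[Et]/2.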
# Mus musculus [7] = test: Analgesic effect in ICR mouse assessed as tail flick latencies at 20 to 100 mg/kg, ip measured 10 to 60 mins post dose by tail flick test; assay type: functional, organism-based; how it was run: as §2
Compound,inhibition [1],pIC50 (Liver carboxylesterase),Activity (Mus musculus [3]),other results
O=C(Oc1ccc(Cl)cc1)N1CCC(c2nc(C3=NOC(c4ccccc4)C3)cs2)CC1 (stereo not given),inactive,6.33,–,–
O=C(Nc1cccnc1)N1CCC(Cc2cccc(Oc3ccc(C(F)(F)F)cn3)c2)CC1,–,–,–,K [2]: 0.0033 s⁻¹
O=C(Oc1ccccc1)N1CCC(c2nc(C3=NOC(c4ccccc4)C3)cs2)CC1 (stereo not given),inactive,5.62,Active,Activity (Mus musculus [4]): inactive
O=C(Oc1ccccc1)N1CCC(c2nc(C3=NOC4(CCCc5ccccc54)C3)cs2)CC1 (stereo not given),–,–,–,pKi [5]: 8.56; inhibition [6]: tde
O=C(Nc1cnccn1)N1CCC(c2nc(C3=NOC(c4ccccc4)C3)cs2)CC1 (stereo not given),–,–,Active,Activity (Mus musculus [4]): inactive
O=C(Nc1nccs1)N1CCC(c2nc(C3=NOC(c4ccccc4)C3)cs2)CC1 (stereo not given),inactive,< 5.00,–,–
O=C(Oc1ccccc1Cl)N1CCC(c2nc(C3=NOC(c4ccccc4)C3)cs2)CC1 (stereo not given),inactive,6.06,–,–
N#Cc1ccc(OC(=O)N2CCC(c3nc(C4=NOC(c5ccccc5)C4)cs3)CC2)cc1 (stereo not given),–,–,Active,Activity (Mus musculus [7]): Dose-dependent effect
O=C(Oc1cccnc1)N1CCC(c2nc(C3=NOC(c4ccccc4)C3)cs2)CC1 (stereo not given),–,–,inactive,–
O=C(Nc1cccnn1)N1CCC(c2nc(C3=NOC(c4ccccc4)C3)cs2)CC1 (stereo not given),–,–,Active,Activity (Mus musculus [4]): inactive
Cc1ccccc1OC(=O)N1CCC(c2nc(C3=NOC(c4ccccc4)C3)cs2)CC1 (stereo not given),inactive,6.08,–,–
COc1ccc(OC(=O)N2CCC(c3nc(C4=NOC(c5ccccc5)C4)cs3)CC2)cc1 (stereo not given),–,–,inactive,–
O=C(Nc1ccccc1)N1CCC(c2nc(C3=NOC(c4ccccc4)C3)cs2)CC1 (stereo not given),inactive,5.25,–,–
